These results are taken from PubChem BioAssay.

A short description of assay [1]: OD615 S. cerevisiae growth inhibition, permissive medium, pilot counter-assay, permissive growth control for S. cerevisiae lifespan shortening project (AID 705;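 active means growth inhibition above 25% in both replicates, a cutoff set 3 SD above the mean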). Conditions: OD615, 24 h, at 10 µM, stronger effect = higher value. Summed up: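 Test system: Saccharomyces cerevisiae strain carrying genetically modified DeaD replicative-lifespan system; buffer or medium: SC raffinose/galactose permissive medium; dosing: one dose 10 µM, DMSO 0.25% final; times: 24 h exposure, 30 °C; measured by: OD at 615 nm; read-out basis: growth inhibition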

The nature of assay [2]: Restrictive medium S. cerevisiae growth inhibition, OD615, pilot screen of yeast lifespan reduction project, restrictive growth control (AID 706;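 active means growth inhibition above a set limit, 3 SD over mean compound inhibition, in both replicates, cut at about 43% in these data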;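 further: modified DeaD lifespan yeast strain shifted to restrictive glucose medium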). The note with it: OD615, 48 h, at 10 µM, stronger effect = higher value. Summed up:
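material = engineered S. cerevisiae DeaD strain | buffer or medium = glucose-based CSMM-D restrictive medium | dosing = one concentration, 10 µM final, 0.25% DMSO | schedule = 4 h pre-growth plus 48 h compound exposure, 30 °C | detection = OD615 absorbance reading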

The nature of assay [3]: viability gain of MRP-1-high H69AR cells under doxorubicin, pilot screen, MRP-1 activator project, CellTiter-Glo, duplicate (AID 807;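 active means viability increase at or above a cutoff of the median across tested compounds plus 3 SD, cut at about 8.5% in these data, passing the limit was not always enough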;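 further: compound pretreatment 18-22 h then 72 h combined with doxorubicin; 0% = doxorubicin alone and 100% = vehicle without doxorubicin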). The note with it: H69AR viability with doxorubicin, CellTiter-Glo luminescence; at 10 µM; stronger effect = higher value. For orientation: ATP-based viability assays read luminescence as a measure of living cells.
Assay [4] in a line: growth suppression of beta-catenin knockout HCT116, pilot screen, human colon tumor cells (AID 823).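 Further: 0% = wells killed by 20 µM Hyamine and 100% = untreated DMSO cell wells.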 The note with it: CellTiter-Glo, 60 h, at 10 µM, stronger effect = lower value.
Assay [5] in a line: growth suppression of PTEN-deleted HCT116, pilot screen, cell-based, HCT116 clonal line, CellTiter-Glo (AID 824;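 active means viability at or below 27.92% in each of two runs, the all-compound median minus 4 SD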;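 further: 0% = 20 µM Hyamine control and 100% = vehicle cell control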). Conditions: 60 h, at 10 µM, stronger effect = lower value.
A short description of assay [6]: inhibitors of the yeast RAM network, pilot screen, dse1pr::URA3 reporter, 5-FOA selection (AID 869;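 active means inhibition over a set limit, the all-compound mean plus 3 SD, in both replicate runs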;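 further: 0% = DMSO wells with no growth and 100% = 10 µM 1-NA-PP1 with full growth; RAM network block rescues cells from 5-FOA so hits raise OD615 growth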). Conditions: S. cerevisiae dse1pr::URA3 5-FOA growth, OD615, 2 d; at 10 µM; stronger effect = higher value; strain carries analog-sensitive mutant Cbk1 kinase.
Assay [7] is described as follows: RAM signaling pathway blockade in yeast – S. cerevisiae, Pdr1DBD-CYC8 efflux-inhibited sensitized strain, primary screen (AID 1298;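 active means RAM network inhibition above 8.4% in each of two replicates, 3 SD over the compound average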;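 further: 0% = DMSO untreated cells without growth and 100% = 10 µM 1-NA-PP1 full growth; higher means more yeast growth rescued from 5-FOA killing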). Conditions: S. cerevisiae cbk1-as DSE1-URA3 strain, 5-FOA growth OD615, 2 d; at 50 µM; stronger effect = higher value.

Values without a mark were called inactive. Records with an inconclusive call do not appear. Active and inactive are the calls of the source.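 How the source made its calls, unless noted: active means cell viability at or below a set limit in both duplicate runs, the limit being the all-compound median minus 4 SD (cut at about 23% in these data, passing the limit was not always enough); inconclusive means no clear call, values can overlap the other calls; inactive means the rest.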

With `Cc1onc(-c2ccccc2)c1C(=O)Nc1ccccc1C#N`, the growth inhibition in assay [1] was -5.39%; in assay [2], -4.02%. Also, the viability increase in assay [3] was -2.87%. Moreover, the viability (commonly a read-out of living cells in per cent, often relative to untreated cells) is 97.3% in assay [4] and 91.8% in assay [5]. The inhibition (in general, the change of the read-out against control, counted positive when it falls) in assay [6] was 1.89%. The RAM network inhibition in assay [7] is 2.87%.
In the case of `CCc1ccc(C2CC(c3ccccc3Cl)Nc3nc(N)nn32)cc1` (stereo not drawn), the growth inhibition in assay [1] is 8.37%; in assay [2] it was 26.1%. Besides, the viability increase in assay [3] was -2.66%. The viability is 95% in assay [4] and 80.7% in assay [5]. The inhibition in assay [6] is 0.86%. In addition, the RAM network inhibition in assay [7] was 8.56%.
Regarding `Cn1c(=O)oc2cc(S(=O)(=O)Nc3ccc(Cl)cc3F)ccc21`, the results for the growth inhibition in assay [1] and in assay [2] were -9.48% and -19.3%, respectively. For the same compound, the viability increase in assay [3] is 2.12%. The viability in assay [4] is 105%; in assay [5], 92.7%. Moreover, in assay [6], the inhibition was 0.53%. In addition, in assay [7], the RAM network inhibition was 9.07%.
`O=C(Nc1nc(-c2cccs2)cs1)c1ccc(S(=O)(=O)N2CCCCC2)cc1`: the growth inhibition in assay [1] is 0.945%; in assay [2] it was -2.17%. Besides, in assay [3], the viability increase was -3.02%. For the same compound, the viability in assay [4] is 71.7%; in assay [5] it was 61.8%. In addition, in assay [6], the inhibition is 1.4%. Moreover, the RAM network inhibition in assay [7] is 4.06%.
For `Cc1nnc(SCCn2c(N3CCN(c4ccccc4)CC3)nc3c2c(=O)n(C)c(=O)n3C)s1`, the growth inhibition in assay [1] was -8.87%; in assay [2], -18.3%. The viability increase in assay [3] was -1.99%. The viability is 104% in assay [4] and 102% in assay [5]. Also, in assay [6], the inhibition is 1.23%. The RAM network inhibition in assay [7] was 2.19%.
Turning to `CCCCSc1nc(N)c(NC(=O)c2ccco2)c(=O)[nH]1`, the growth inhibition is -12.7% in assay [1] and -14.2% in assay [2]. Further, the viability increase in assay [3] is -2%. In addition, the viability in assay [4] is 101%; in assay [5], 93.4%. Besides, in assay [6], the inhibition was 1.58%. Moreover, in assay [7], the RAM network inhibition was 0.8%.
As to `CCN1CCN(C(=O)CSCc2nc(-c3ccc(OC)c(OC)c3)oc2C)CC1`, the growth inhibition in assay [1] was -3.83%; in assay [2], -7.22%. In addition, in assay [3], the viability increase was -1.52%. The viability in assay [4] and in assay [5] was 101% throughout. Also, in assay [6], the inhibition is 0.475%. Also, the RAM network inhibition in assay [7] was 1.3%.
With `Cc1ccc(-n2nnc3c(=O)n(Cc4ccccc4C)cnc32)cc1`, the figures for the growth inhibition in assay [1] and in assay [2] were -4.99% and -6.7%, respectively. Also, the viability increase in assay [3] is -0.53%. The viability in assay [4] is 102%; in assay [5], 100%. For the same compound, in assay [6], the inhibition is 2.44%. For the same compound, the RAM network inhibition in assay [7] is 4.84%.
Regarding `CC(=O)c1c(C)[nH]c(C(=O)N2c3ccccc3CC2C)c1C` (stereo not drawn), the growth inhibition in assay [1] is -1.11%; in assay [2] it was 3.09%. Also, in assay [3], the viability increase was -0.41%. Further, the viability was 92.3% in assay [4] and 92.6% in assay [5]. In assay [6], the inhibition is 0.755%. Further, in assay [7], the RAM network inhibition is 3.82%.
As to `CCOC(=O)CSc1nnc(Cc2cc(=O)[nH]c(=O)[nH]2)n1-c1ccc(Cl)cc1`, the growth inhibition in assay [1] is -16.1%; in assay [2] it was -1.39%. The viability increase in assay [3] was 1.33%. Moreover, the viability in assay [4] is 101%; in assay [5] it was 100%. In assay [6], the inhibition was 2.48%. Also, the RAM network inhibition in assay [7] was 4.03%.
For `CCCCN1C(=O)/C(=C2\SC(N3CCCCC3)=NC2=O)c2ccccc21`, the growth inhibition in assay [1] was -4.39%; in assay [2], 14.6%. Besides, the viability increase in assay [3] is -2.31%. For the same compound, the values for the viability in assay [4] and in assay [5] were 48.4% and 45.8%, respectively. In assay [6], the inhibition is 1.53%. Moreover, the RAM network inhibition in assay [7] is 3.38%.
As for `COc1ccc(Cl)cc1NC(=O)C1CSC(c2ccncc2)=N1` (stereo not drawn), the figures for the growth inhibition in assay [1] and in assay [2] were 1.68% and -12.2%, respectively. Further, the viability increase in assay [3] was -8.24%. Also, the viability in assay [4] is 65.2%; in assay [5], 61.5%. The inhibition in assay [6] was 0.41%. Also, the RAM network inhibition in assay [7] is 5.11%.
Regarding `Brc1ccc(CSc2nnc(-c3ccccn3)n2Cc2ccco2)cc1`, the growth inhibition in assay [1] is 2.3%; in assay [2], 28.9%. Also, the viability increase in assay [3] is -3.69%. Further, the viability in assay [4] was 15.2% (active); in assay [5], 15.7% (active). Also, the inhibition in assay [6] was 2.53%. Also, the RAM network inhibition in assay [7] is 7.63%.
Turning to `CCn1c(N)nc2c1c(=O)n(C)c(=O)n2C`, the growth inhibition was 4.48% in assay [1] and -1.29% in assay [2]. Further, in assay [3], the viability increase was -1.39%. The viability in assay [4] was 108%; in assay [5], 98.9%. Moreover, the inhibition in assay [6] was 0.32%. Moreover, the RAM network inhibition in assay [7] was 2.67%.
Consider `Cc1ccccc1-n1c(SC/C(O)=C(\C#N)c2nc3ccccc3[nH]2)nnc1-c1ccncc1`, for which the growth inhibition in assay [1] was 2.37%; in assay [2], 19.1%. Besides, the viability increase in assay [3] was -3.4%. For the same compound, the viability in assay [4] is 93.5%; in assay [5], 81.7%. Moreover, the inhibition in assay [6] is 2.92%. Besides, the RAM network inhibition in assay [7] is 2.28%.
In the case of `O=C(c1ccccc1)N1CCN(C2CC(=O)N(CCc3ccccc3)C2=O)CC1` (stereo not drawn), the growth inhibition in assay [1] was -3.21%; in assay [2] it was 4.64%. Further, the viability increase in assay [3] is 1.3%. Besides, the figures for the viability in assay [4] and in assay [5] were 96.8% and 100%, respectively. Further, the inhibition in assay [6] was 2.52%. Further, the RAM network inhibition in assay [7] was 4.98%.
As for `CC(=O)c1cccc(NC2c3ccccc3C(=O)N2Cc2ccc3c(c2)OCO3)c1` (stereo not drawn), the growth inhibition in assay [1] is -2.94%; in assay [2], 7.7%. Besides, the viability increase in assay [3] is -2.61%. The figures for the viability in assay [4] and in assay [5] were 92.7% and 79.6%, respectively. Further, in assay [6], the inhibition was 2.9%. For the same compound, the RAM network inhibition in assay [7] is 2.2%.
`C=CCOC(=O)C1=C(C)NC(=O)NC1/C=C/c1ccccc1` (stereo not drawn): the growth inhibition in assay [1] is -5.98%; in assay [2] it was -13.1%. Moreover, in assay [3], the viability increase was -0.12%. The results for the viability in assay [4] and in assay [5] were 92.5% and 95%, respectively. Besides, the inhibition in assay [6] is 2.77%. Besides, in assay [7], the RAM network inhibition was 8.11%.
Consider `Oc1cccc(/C=N/c2c(-c3ccco3)nc3ccccn23)c1`, for which the growth inhibition in assay [1] is -9.82%; in assay [2], -4.22%. Besides, the viability increase in assay [3] is -3.47%. Moreover, the viability in assay [4] is 87.7%; in assay [5] it was 93.7%. For the same compound, the inhibition in assay [6] is 2%. For the same compound, the RAM network inhibition in assay [7] was 5.22%.
For `COc1nc(Nc2ccc(C(C)=O)cc2)nc(OC)n1`, the growth inhibition in assay [1] is 0.42%; in assay [2], -4.17%. In assay [3], the viability increase is -4.04%. For the same compound, the viability in assay [4] was 99.5%; in assay [5] it was 97.9%. The inhibition in assay [6] is 1.75%. Also, the RAM network inhibition in assay [7] is 6.28%.
`CCCCN(CC)CCNc1c(NC2CCN(C(=O)OCC)CC2)c(=O)c1=O`: the growth inhibition was 2.35% in assay [1] and 5.98% in assay [2]. In addition, in assay [3], the viability increase was -0.12%. The viability in assay [4] is 100%; in assay [5], 95%. In addition, in assay [6], the inhibition is 0.09%. The RAM network inhibition in assay [7] was 3.37%.
Consider `CNC(=O)c1c(N)sc2c1CCCCC2`, for which the growth inhibition in assay [1] is -2.01%; in assay [2] it was 8.19%. For the same compound, the viability increase in assay [3] was -3.12%. The viability in assay [4] was 88.8%; in assay [5] it was 88.1%. Further, the inhibition in assay [6] was 1.19%. Further, in assay [7], the RAM network inhibition is 4.13%.
Regarding `Cc1ccc(Cn2c(CN3CC(C)OC(C)C3)nc3c2c(=O)n(C)c(=O)n3C)cc1` (stereo not drawn), the growth inhibition in assay [1] is -5.45%; in assay [2], -10.8%. In addition, in assay [3], the viability increase was -1.28%. Also, the results for the viability in assay [4] and in assay [5] were 96.1% and 95.1%, respectively. Besides, in assay [6], the inhibition is 2.09%. Also, the RAM network inhibition in assay [7] was 1.95%.
Turning to `O=C(c1ccncc1)N1CCN(C(=O)c2cccc3ccccc23)CC1`, the growth inhibition in assay [1] was -14.8%; in assay [2], -7.07%. Moreover, the viability increase in assay [3] was -2.73%. Moreover, the values for the viability in assay [4] and in assay [5] were 101% and 93.9%, respectively. Moreover, the inhibition in assay [6] is 2.16%. For the same compound, the RAM network inhibition in assay [7] was 2.45%.
